Tests used:
Liver [1] = assay: Drug uptake in Sprague-Dawley rat liver at 1.8 uCi, iv administered as bolus dose after 7 days; format: ADME, organism-based; details: in vivo, 168 h
Summary of the method: (§1)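 Female Sprague Dawley rats, about 13 weeks old, in five groups of three. Single IV tail-vein bolus of mixed 3H-conjugate (8.90 µCi/rat) and 14C-conjugate (1.77 µCi/rat), total dose 5.0 mg/kg. Vehicle was 10% Poloxamer 188, brought to pH 8.0 with NaHCO3, then diluted with an equal volume of PBS. Groups were killed at 6 h, 1, 7, 14 and 28 days. Tissues and femurs were incinerated in a biological oxidizer. Values are % of administered dose, with skeleton taken as 8% of body weight, averaged over three rats.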

Heart [2] = assay: Drug uptake in Sprague-Dawley rat heart at 1.8 uCi, iv administered as bolus dose after 6 hrs; format: ADME, organism-based; details: in vivo; summary of the method: as §1
Liver [3] = assay: Drug uptake in Sprague-Dawley rat liver at 1.8 uCi, iv administered as bolus dose after 14 days; format: ADME, organism-based; details: in vivo, 336 h; summary of the method: as §1
Bone [4] = assay: Drug uptake in Sprague-Dawley rat bone at 1.8 uCi, iv administered as bolus dose after 7 days; format: ADME, organism-based, Bone element; details: in vivo, 168 h; summary of the method: as §1
Bone [5] = assay: Drug uptake in Sprague-Dawley rat bone at 1.8 uCi, iv administered as bolus dose after 28 days; format: ADME, organism-based, Bone element; details: in vivo, 672 h; summary of the method: as §1
Spleen [6] = assay: Drug uptake in Sprague-Dawley rat spleen at 1.8 uCi, iv administered as bolus dose after 6 hrs; format: ADME, organism-based; details: in vivo; summary of the method: as §1
Kidney [7] = assay: Drug uptake in Sprague-Dawley rat kidney at 1.8 uCi, iv administered as bolus dose after 1 day; format: ADME, organism-based; details: in vivo, 24 h; summary of the method: as §1
Kidney [8] = assay: Drug uptake in Sprague-Dawley rat kidney at 1.8 uCi, iv administered as bolus dose after 28 days; format: ADME, organism-based; details: in vivo, 672 h; summary of the method: as §1
Liver [9] = assay: Drug uptake in Sprague-Dawley rat liver at 1.8 uCi, iv administered as bolus dose after 28 days; format: ADME, organism-based; details: in vivo, 672 h; summary of the method: as §1
Rattus norvegicus [10] = assay: Toxicity in Sprague-Dawley rat assessed as behavioral change at 1.8 uCi, iv administered as bolus dose after 28 dyas; format: organism-based; details: in vivo
Summary of the method: (§2)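 Same dual-label study: female Sprague Dawley rats got one IV tail-vein bolus of [3H] (8.90 µCi) plus [14C] (1.77 µCi) conjugate, total 5.0 mg/kg, in Poloxamer 188/PBS vehicle at pH 8.0. Groups of three were sacrificed up to 28 days after dosing.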

Heart [11] = assay: Drug uptake in Sprague-Dawley rat heart at 1.8 uCi, iv administered as bolus dose after 1 day; format: ADME, organism-based; details: in vivo, 24 h; summary of the method: as §1
Bone [12] = assay: Drug uptake in Sprague-Dawley rat bone at 1.8 uCi, iv administered as bolus dose after 14 days; format: ADME, organism-based, Bone element; details: in vivo, 336 h; summary of the method: as §1
Kidney [13] = assay: Drug uptake in Sprague-Dawley rat kidney at 1.8 uCi, iv administered as bolus dose after 14 days; format: ADME, organism-based; details: in vivo, 336 h; summary of the method: as §1
Brain [14] = assay: Drug uptake in Sprague-Dawley rat brain at 1.8 uCi, iv administered as bolus dose after 1 day; format: ADME, organism-based; details: in vivo, 24 h; summary of the method: as §1
Rattus norvegicus [15] = assay: Toxicity in Sprague-Dawley rat assessed as unusual reaction at 1.8 uCi, iv administered as bolus dose after 28 dyas; format: organism-based; details: in vivo; summary of the method: as §2
Spleen [16] = assay: Drug uptake in Sprague-Dawley rat spleen at 1.8 uCi, iv administered as bolus dose after 7 days; format: ADME, organism-based; details: in vivo, 168 h
Summary of the method: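 Female Sprague Dawley rats, about 13 weeks old on arrival, in five groups of three. Single IV tail-vein bolus of mixed [3H]- and [14C]-labelled conjugate (8.90 and 1.77 µCi/rat), total 5.0 mg/kg. Vehicle was 10% Poloxamer 188 adjusted to pH 8.0 with NaHCO3, then diluted with an equal volume of PBS. Groups killed at 6 h, 1, 7, 14 and 28 days. Spleen radioactivity measured by oxidizer incineration and reported as percent of administered dose, averaged over three rats.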

Liver [17] = assay: Drug uptake in Sprague-Dawley rat liver at 1.8 uCi, iv administered as bolus dose after 1 day; format: ADME, organism-based; details: in vivo, 24 h; summary of the method: as §1
Spleen [18] = assay: Drug uptake in Sprague-Dawley rat spleen at 1.8 uCi, iv administered as bolus dose after 1 day; format: ADME, organism-based; details: in vivo, 24 h; summary of the method: as §1
Kidney [19] = assay: Drug uptake in Sprague-Dawley rat kidney at 1.8 uCi, iv administered as bolus dose after 7 days; format: ADME, organism-based; details: in vivo, 168 h; summary of the method: as §1
Kidney [20] = assay: Drug uptake in Sprague-Dawley rat kidney at 1.8 uCi, iv administered as bolus dose after 6 hrs; format: ADME, organism-based; details: in vivo; summary of the method: as §1
Bone [21] = assay: Drug uptake in Sprague-Dawley rat bone at 1.8 uCi, iv administered as bolus dose after 6 hrs; format: ADME, organism-based, Bone element; details: in vivo; summary of the method: as §1
Bone [22] = assay: Drug uptake in Sprague-Dawley rat bone at 1.8 uCi, iv administered as bolus dose after 1 day; format: ADME, organism-based, Bone element; details: in vivo, 24 h; summary of the method: as §1
Spleen [23] = assay: Drug uptake in Sprague-Dawley rat spleen at 1.8 uCi, iv administered as bolus dose after 28 days; format: ADME, organism-based; details: in vivo, 672 h; summary of the method: as §1
Brain [24] = assay: Drug uptake in Sprague-Dawley rat brain at 1.8 uCi, iv administered as bolus dose after 6 hrs; format: ADME, organism-based; details: in vivo; summary of the method: as §1
Liver [25] = assay: Drug uptake in Sprague-Dawley rat liver at 1.8 uCi, iv administered as bolus dose after 6 hrs; format: ADME, organism-based; details: in vivo; summary of the method: as §1
Spleen [26] = assay: Drug uptake in Sprague-Dawley rat spleen at 1.8 uCi, iv administered as bolus dose after 14 days; format: ADME, organism-based; details: in vivo, 336 h; summary of the method: as §1

CCOC(=O)CCCCCCN1C(=O)CC[C@@H]1/C=C/[C@@H](OC(=O)Cc1ccc(COC(=O)N[C@@H](CC(C)C)C(=O)N[C@@H](CCCNC(=N)N)C(=O)Nc2ccc(CO[14C](=O)NCCCC(O)(P(=O)(O)O)P(=O)(O)O)cc2)cc1)C(F)(F)c1ccccc1 was tested, and the Drug uptake (Liver [1]) was 0.61 %ID, the Drug uptake (Heart [2]) was 0.017 %ID and the Drug uptake (Liver [3]) was 0.27 %ID. The Drug uptake (Bone [4]) was 3.51 %ID, the Drug uptake (Bone [5]) was 2.44 %ID and the Drug uptake (Spleen [6]) was 0.34 %ID. For the same compound, the Drug uptake (Kidney [7]) was 0.047 %ID, the Drug uptake (Kidney [8]) was 0.0092 %ID and the Drug uptake (Liver [9]) was 0.1 %ID. For the same compound, the Activity (Rattus norvegicus [10]) was “Non-Toxic”, the Drug uptake (Heart [11]) was 0.009 %ID and the Drug uptake (Bone [12]) was 2.52 %ID. The Drug uptake (Kidney [13]) was 0.013 %ID, the Drug uptake (Brain [14]) was 0.012 %ID and the Activity (Rattus norvegicus [15]) was “Non-Toxic”. For the same compound, the Drug uptake (Spleen [16]) was 0.086 %ID, the Drug uptake (Liver [17]) was 2.5 %ID and the Drug uptake (Spleen [18]) was 0.23 %ID. For the same compound, the Drug uptake (Kidney [19]) was 0.02 %ID, the Drug uptake (Kidney [20]) was 0.11 %ID and the Drug uptake (Bone [21]) was 5.52 %ID. For the same compound, the Drug uptake (Bone [22]) was 4.63 %ID, the Drug uptake (Spleen [23]) was 0.039 %ID and the Drug uptake (Brain [24]) was 0.014 %ID. For the same compound, the Drug uptake (Liver [25]) was 7.03 %ID and the Drug uptake (Spleen [26]) was 0.05 %ID.
